ChEMBL document CHEMBL2029254, “Use of libraries to access new chemical space: applications to CRTH2” (Bioorg Med Chem Lett, 2012)
pKi: −log10 of the molar value.

Tests used:
[1] = target: T1, Prostaglandin D2 receptor 2 (Homo sapiens) (UniProt Q9Y5Y4); assay: Displacement of [3H]PGD2 from human CRTH2 receptor expressed in CHO cell membrane at 2.8 uM after 120 mins by scintillation counting; format: cell membranes
T1 sequence (whole entry): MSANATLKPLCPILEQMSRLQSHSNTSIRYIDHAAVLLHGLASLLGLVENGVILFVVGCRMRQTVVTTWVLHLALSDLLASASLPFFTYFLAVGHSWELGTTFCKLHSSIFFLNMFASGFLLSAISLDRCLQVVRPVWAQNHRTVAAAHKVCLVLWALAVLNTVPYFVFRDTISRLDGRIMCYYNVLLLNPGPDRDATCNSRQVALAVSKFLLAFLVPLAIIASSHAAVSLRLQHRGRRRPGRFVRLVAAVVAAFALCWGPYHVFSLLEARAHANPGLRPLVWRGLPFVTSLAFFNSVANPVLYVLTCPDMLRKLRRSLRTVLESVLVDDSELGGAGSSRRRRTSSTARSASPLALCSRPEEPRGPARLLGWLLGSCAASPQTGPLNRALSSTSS

[2] = target: T2, Prostaglandin D2 receptor 2 (Homo sapiens, UniProt Q9Y5Y4); assay: Displacement of [3H]PGD2 from human CRTH2 receptor expressed in CHO cell membrane after 120 mins by scintillation counting; format: cell membranes
T2 sequence (Q9Y5Y4 whole entry): T1 sequence (whole entry)
Method in brief: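 Ki derived from the displacement IC50 by the Cheng–Prusoff relationship, using the KD and radioligand concentration supplied by the analyser. Values are geometric means of three or more independent determinations.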

Compound | inhibition [1] [%] | pKi [2]
CCc1nn(Cc2cc(Cl)ccc2Cl)c(CC)c1CC(=O)O | > 40 | 6.21
CCc1nn(CC(=O)O)c(CC)c1Cc1ccc2ccccc2c1 | > 40 | 6.20
O=C(O)Cn1cnc2c1CCN(C(=O)c1csc(-c3ccccc3)n1)C2 | > 40 | 6.12
O=C(O)COc1ccccc1COc1ccc(F)cc1C1CC1 | > 40 | 6.23

Now from value to molecule:

inhibition [1] [%] | pKi [2] | Compound
> 40 | 6.48 | CCCNC(=O)c1ccccc1OCc1cccc(C)c1OCC(=O)O
> 40 | 6.25 | CCc1nn(Cc2cccc(Br)c2)c(CC)c1CC(=O)O
> 40 | 6.24 | CCc1nn(Cc2ccc3ccccc3c2)c(CC)c1CC(=O)O
> 40 | 6.61 | O=C(O)COc1ccccc1COc1ccc(Cl)cc1-c1ccno1
> 40 | 6.28 | Cc1ccc(Cl)cc1OCc1ccccc1OCC(=O)O
> 40 | 6.31 | Cc1ccc2cccc(OCc3ccccc3OCC(=O)O)c2n1
